Screens (PubChem)
Shown are actives, neighbours in structure and some others; about 2.6% of the full set was active somewhere.
PvdQ acylase: P. aeruginosa PvdQ acylase inhibition; inhibition, % at 10 µM; hit rate 0.063% among 340,000; AID 488965; purified PvdQ acylase, fluorescence plate reader; in the data active = inhibition above about 30%, passing the limit was not always enough; inconclusive = no clear call, values can overlap the other calls;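 also: 0% = vehicle neutral wells and 100% = reference inhibitor wells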
SR-BI HDL uptake: blocks mouse SR-BI lipid uptake from DiI-HDL | Q61009 | ldlA[mSR-BI] CHO cells, DiI-HDL uptake fluorescence, 3 h | inhibition, % at 12.5 µM | hit rate 0.96% among 320,000 | AID 488896;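 active = mean replicate inhibition of at least 70% and a set share of replicates each scoring 70 or more; inconclusive = meets just one of the two criteria; inactive = fails both criteria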;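 also: 0% = median of neutral control wells and 100% = median of positive control wells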
XiGFP reactiv: activators of X-chromosome reactivation in mouse fibroblasts; hit rate 0.055% among 360,000; XiGFP mouse fibroblasts, % GFP-positive cells imaging, 3 d; cells co-treated with 5-aza-dC sensitizer; scaled so ellipticine positive control = 100%; AID 743238; activation, % at 7.58 µM;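 active = mean normalized replicate activation at least 10% and every replicate at or above 10%; inconclusive = only one of the two criteria met; inactive = mean below 10% and not all replicates reach 10%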;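 also: 0% = median of on-plate neutral control wells and 100% = ellipticine 6 µM median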
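material = 68-5-11 XiGFP fibroblast line | medium = DMEM plus 5-aza-dC sensitizer | schedule = 3 days compound exposure | benchmarks = positive control ellipticine, 6 µM final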
rRNA inh HTS: inhibits bacterial ribosomal RNA function over humanized ribosomes | GFP signal change (wild-type ribosome), % (test concentration not listed) | E. coli WT GFP vs humanized-ribosome RFP mutants, fluorescence, 24 h; hits give low values; DMSO median 0, no signal -100 | hit rate 1.6% among 350,000;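 active = significant combined selectivity score with lowered wild-type GFP, culture density cut under 30%, mutant RFP and density less affected; inactive = any of these conditions unmet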
dFosB activator: activators of mouse delta FosB homodimer; P13346; purified delta FosB, TAMRA-CDK5 oligo fluorescence polarization; percent of positive-control signal above neutral wells; activation, % at 25 µM; hit rate 0.99% among 340,000;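 active = mean activation above about 17%, with every replicate also reaching it, limit read from the data, passing the limit was not always enough; inconclusive = only one of the two conditions met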
Target sequence (P13346 whole entry, looked up): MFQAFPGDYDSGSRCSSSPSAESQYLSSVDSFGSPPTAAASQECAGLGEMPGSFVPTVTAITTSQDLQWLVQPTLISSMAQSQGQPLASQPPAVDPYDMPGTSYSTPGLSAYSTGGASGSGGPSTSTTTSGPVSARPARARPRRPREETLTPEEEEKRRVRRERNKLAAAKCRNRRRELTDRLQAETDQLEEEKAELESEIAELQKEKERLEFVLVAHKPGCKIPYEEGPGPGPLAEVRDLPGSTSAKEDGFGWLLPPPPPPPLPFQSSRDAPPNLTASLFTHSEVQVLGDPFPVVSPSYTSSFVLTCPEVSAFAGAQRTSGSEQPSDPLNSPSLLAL
SR-BI uptake up: SR-BI HDL lipid transfer activation | activation, % at 12.5 µM | CHO ldlA[mSR-BI] cells, DiI-HDL uptake fluorescence, 3 h; 100 = double the neutral-control signal | hit rate 0.096% among 320,000;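 active = mean replicate activation of at least 60% and every replicate at or above 60%; inconclusive = mean or all-replicate condition met, but not both; inactive = mean below 60% and not all replicates reaching 60%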;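 also: 0% = median plate neutral-control signal and 100% = twice that signal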
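System: LDL receptor-deficient CHO ldlA cells overexpressing murine SR-BI | Timing: 3 h uptake period with compound, 37 °C | Medium: HEPES-buffered (25 mM, pH 7.4) F12 plus 0.5% BSA | Dosing: Single-point compound dose | Signal: Bottom-read fluorescence, 550/595 nm | Read-out: Retained DiI signal reflecting DiI-HDL uptake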
HepG2 tox: cytotoxic compounds in HepG2 cells | AID 743480 | shares compounds with rRNA inh HTS | HepG2 viability, ATP luminescence, 72 h | 30 tested, under 10 active | activity change, negative = cytotoxicity, unspecified at 26 µM;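 active = compounds whose fitted half-maximal signal-loss concentration is at most twice their highest valid dose; inconclusive = flat curve with 30 to 70% signal loss, or poor fit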
AID977621: growth inhibition of wild-type GFP E. coli, dose response, H69 mutant RFP, cherry-pick | shares compounds with rRNA inh HTS | E. coli wild-type GFP strain growth, fluorescence, 24 h | activity change, negative = inhibition at 50 µM | 1,900 tested, under 10 active | AID 977621;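 active = Wild-type ribosome reporter drop at least double the humanized mutant ribosome reporter drop, growth loss under a set limit; inconclusive = no clear call, values can overlap the other calls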;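 also: wild-type GFP and H69 mutant RFP strains grown together 50/50 in each well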
AID977628: E. coli growth inhibition, wild-type GFP versus h24 humanized RFP strain, dose response, h24 mutant RFP vs wild-type GFP, cherry-pick. shares compounds with rRNA inh HTS. E. coli WT GFP strain growth, fluorescence, 24 h. activity change, negative = inhibition at 50 µM. 1,900 tested, under 10 active. AID 977628;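 active = compound lowering the normal-ribosome reporter at least twice as much as the humanized-ribosome reporter, growth loss under a set limit; inconclusive = no clear call, values can overlap the other calls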;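 also: wild-type GFP and h24 humanized RFP strains co-cultured 1 to 1 per well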
Active calls of the source: *; ! = not confirmed by another sample.

Results for CCOc1ccc(Nc2ccc(S(=O)(=O)N3CCOCC3)cc2[N+](=O)[O-])cc1 ?
XiGFP reactiv: 0; rRNA inh HTS: 7

What do the screens show for `O=C(COc1ccc([N+](=O)[O-])cc1)Nc1ccc(N2CCN(C(=O)c3ccco3)CC2)cc1`?
PvdQ acylase: -11; SR-BI HDL uptake: 30; XiGFP reactiv: 0; rRNA inh HTS: 10; dFosB activator: -4; SR-BI uptake up: -30

What do the screens show for `CCOc1ccccc1NC(=O)C1CCCN1S(=O)(=O)c1ccccc1C(F)(F)F` (stereo not given)?
PvdQ acylase: -14; SR-BI HDL uptake: 6; XiGFP reactiv: 0; rRNA inh HTS: -6; dFosB activator: -4; SR-BI uptake up: -6

Results for CC(=O)Oc1ccc(N(C(C)=O)S(=O)(=O)c2ccc(Cl)cc2)c2ccccc12 ?
PvdQ acylase: -6; SR-BI HDL uptake: 22; XiGFP reactiv: 0; rRNA inh HTS: -23*; dFosB activator: -18; SR-BI uptake up: -22; AID977621: -13; AID977628: inconclusive

How did Cc1c(C(=O)O)sc2nc(CSc3ncc(C(F)(F)F)cc3Cl)[nH]c(=O)c12 do in these assays?
PvdQ acylase: 13; XiGFP reactiv: 0; rRNA inh HTS: -33*; dFosB activator: -7; HepG2 tox: 21

How did CSc1ccccc1NC(=O)CN(C)CC(=O)Nc1ccc(S(=O)(=O)N2CCCC2)cc1 do in these assays?
PvdQ acylase: -16; SR-BI HDL uptake: -7; XiGFP reactiv: 0; rRNA inh HTS: -1; dFosB activator: 0; SR-BI uptake up: 7

What do the screens show for `O=C(COC(=O)Cc1ccccc1F)Nc1ccc(Cl)cn1`?
PvdQ acylase: -6; SR-BI HDL uptake: -17; XiGFP reactiv: 0; rRNA inh HTS: -18*; dFosB activator: -1; SR-BI uptake up: 17; AID977621: -12; AID977628: inconclusive

How did CSc1ccccc1NC(=O)Nc1ccc(F)c(Cl)c1 do in these assays?
PvdQ acylase: -10; SR-BI HDL uptake: 48; dFosB activator: -7; SR-BI uptake up: -48

What do the screens show for `COc1ccccc1CNc1cc(-c2ccccc2)ccc1OC`?
PvdQ acylase: -7; SR-BI HDL uptake: -8; XiGFP reactiv: 0; dFosB activator: -2; SR-BI uptake up: 8

What do the screens show for `C[C@@H]1CCCCO[C@@H](CN(C)C(=O)NC2CCCCC2)[C@@H](C)CN([C@@H](C)CO)C(=O)c2cc(NC(=O)CCCN(C)C)ccc2O1`?
XiGFP reactiv: 0; rRNA inh HTS: 2

Results for O=C(CSCc1ccc(Br)cc1)NCc1ccccn1 ?
PvdQ acylase: -11; SR-BI HDL uptake: -16; XiGFP reactiv: 0; rRNA inh HTS: -19*; dFosB activator: -1; SR-BI uptake up: 16; AID977621: 1.9; AID977628: 0.69

What do the screens show for `CC1CCCN(C(c2ccccc2)c2sc3ncnn3c2O)C1` (stereo not given)?
PvdQ acylase: -26; SR-BI HDL uptake: -10; XiGFP reactiv: 0; rRNA inh HTS: -1; dFosB activator: -4; SR-BI uptake up: 10

How did CCN1CCN(C(=S)Nc2ccc3nc(N4CCN(CC)CC4)cc(C)c3c2)CC1 do in these assays?
PvdQ acylase: -10; SR-BI HDL uptake: 2; dFosB activator: 5; SR-BI uptake up: -2

Results for NC(N)=N/N=C/c1ccc(OCc2ccccc2)c(OCc2ccccc2)c1 ?
PvdQ acylase: 0; XiGFP reactiv: 0; rRNA inh HTS: -74; dFosB activator: -311

How did CCN(CC)CCn1c2ccccc2c2nc3ccc([N+](=O)[O-])cc3cc21 do in these assays?
PvdQ acylase: -8; SR-BI HDL uptake: 26; XiGFP reactiv: 0; rRNA inh HTS: -25*; dFosB activator: 51*; SR-BI uptake up: -26; HepG2 tox: 3

Results for CCN(c1ccccc1)S(=O)(=O)c1cccc(C(=O)NCC(c2cccs2)N(C)C)c1 (stereo not given) ?
PvdQ acylase: -2; SR-BI HDL uptake: 0; XiGFP reactiv: 0; rRNA inh HTS: -24*; dFosB activator: -14; SR-BI uptake up: 0; AID977628: inconclusive

How did COc1cccc(CC(=O)OC(C)C(=O)NCc2ccc3c(c2)OCO3)c1 (stereo not given) do in these assays?
PvdQ acylase: -12; SR-BI HDL uptake: 5; XiGFP reactiv: 0; rRNA inh HTS: -31*; dFosB activator: -2; SR-BI uptake up: -5; AID977621: inconclusive; AID977628: inconclusive

How did Cc1ccc(C(=O)NCc2ccccc2)c(F)c1F do in these assays?
PvdQ acylase: -7; SR-BI HDL uptake: -10; XiGFP reactiv: 0; rRNA inh HTS: -18*; dFosB activator: -7; SR-BI uptake up: 10; AID977621: -10; AID977628: 3.7

How did C[C@@H]1CCCCO[C@@H](CN(C)C)[C@H](C)CN([C@H](C)CO)C(=O)c2cc(NC(=O)Nc3cccc4ccccc34)ccc2O1 do in these assays?
XiGFP reactiv: 1; rRNA inh HTS: -1; AID977621: -9.1; AID977628: inconclusive

How did O=C(NCc1ccc(Cl)cc1)C1CCCN(C(=O)c2ccc(Cl)cc2)C1 (stereo not given) do in these assays?
PvdQ acylase: -21; SR-BI HDL uptake: 17; XiGFP reactiv: 0; dFosB activator: -3; SR-BI uptake up: -17

Results for CCN1/C(=C/c2ccc3cc(C)ccc3[n+]2CC)Sc2ccc3sccc3c21 ?
PvdQ acylase: -15; dFosB activator: -4

What do the screens show for `COCCN(C(=O)COC(=O)CCCc1c[nH]c2ccccc12)c1c(N)n(Cc2ccccc2)c(=O)[nH]c1=O`?
PvdQ acylase: 8; SR-BI HDL uptake: 15; XiGFP reactiv: 0; rRNA inh HTS: 1; dFosB activator: -4; SR-BI uptake up: -15
